CDK5 p35 inh: blocks human CDK5/p35 kinase activity. Q00535+Q15078. Recombinant CDK5/p35, ADP-Glo luminescence, 60 min. inhibition, % at 10 µM. actives 0.01% (n = 330,000);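 active = highest replicate inhibition of at least 50% and at least 75% of replicates reaching 50%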;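 also: plate controls were DMSO neutral control for no effect and GW8510 at 10 µM for full effect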
dFosB activator: activators of mouse delta FosB homodimer | purified delta FosB, TAMRA-CDK5 oligo fluorescence polarization; percent of positive-control signal above neutral wells | activation, % at 25 µM | actives 0.99% (n = 340,000) | P13346 | AID 493131;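 active = mean activation above about 17%, with every replicate also reaching it, limit read from the data, passing the limit was not always enough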
Target sequence (P13346 whole entry, looked up): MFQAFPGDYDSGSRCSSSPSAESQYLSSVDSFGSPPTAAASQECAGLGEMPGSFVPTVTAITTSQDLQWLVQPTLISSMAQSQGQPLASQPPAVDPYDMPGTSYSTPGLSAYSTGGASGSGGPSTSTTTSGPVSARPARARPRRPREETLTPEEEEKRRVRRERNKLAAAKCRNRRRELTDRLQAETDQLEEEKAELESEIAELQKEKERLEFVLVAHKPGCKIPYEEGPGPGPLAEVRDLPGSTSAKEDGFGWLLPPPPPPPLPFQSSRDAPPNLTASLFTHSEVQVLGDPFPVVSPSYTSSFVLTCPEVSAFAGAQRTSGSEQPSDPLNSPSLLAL
CAL PDZ FP-1: blocks peptide binding to human CAL PDZ domain | Q9HD26 | purified CAL PDZ, TMR-peptide fluorescence polarization, 1 h | inhibition, % at 20 µM | actives 0.02% (n = 330,000) | AID 504414;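 active = highest replicate inhibition of at least 40%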;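 also: plate controls were DMSO neutral control wells for no effect and unlabeled competitor peptide control wells for full effect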
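System: purified tagged CAL PDZ domain construct (CerCALP). Schedule: 1 h incubation at room temperature before polarization reading. Medium: 25 mM sodium phosphate pH 7.4, 150 mM NaCl, TCEP, IgG, Thesit. Read-out: percent inhibition from loss of millipolarization. Measured by: FP readout, S and P plane fluorescence. Probe or stimulus: fluorescent TMR peptide probe.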
CAL PDZ FP-2: blocks peptide binding to the human CAL PDZ domain; purified CAL PDZ, TMR-peptide fluorescence polarization, 1 h; inhibition, % at 24.9 µM; actives 0.92% (n = 300,000); AID 602252;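 active = mean inhibition of at least 30% with at least half of replicates also reaching 30%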;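 also: 0% = DMSO neutral control and 100% = excess unlabeled competitor peptide PRC23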
Statin myotox sup: suppression of simvastatin myotoxicity | actives 0.78% (n = 330,000) | rescue of ATP level, % at 7.49 µM | C2C12 myotubes + simvastatin, ATP luminescence, 48 h; scaled: DMSO 0, geranylgeraniol control 100;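 active = mean ATP rescue above about 67%, or every replicate alone reaching that limit, limit read from the data, passing the limit was not always enough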;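 also: myotubes were challenged with 10 µM simvastatin during compound exposure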
S100A4 MyoIIA: blocks human S100A4 binding to myosin IIA peptide; P26447; S100A4/TAMRA-MyoIIA peptide fluorescence polarization; inhibition, % at 10.7 µM; actives 0.14% (n = 360,000); AID 652163;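 active = mean inhibition of at least 70% across replicates, with every replicate also reaching that level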
Target sequence (P26447 whole entry, looked up): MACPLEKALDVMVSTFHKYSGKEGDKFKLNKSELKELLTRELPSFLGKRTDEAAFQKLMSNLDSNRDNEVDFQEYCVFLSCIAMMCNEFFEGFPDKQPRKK
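Compound dosing: one dose per compound; test system: human S100A4 monomer with TAMRA-labelled myosin IIA peptide; probe or stimulus: TAMRA-labelled myosin IIA heavy-chain peptide probe, 5 nM; medium: HEPES buffer with Ca2+, pH 7.2; schedule: 5 min incubation before reading; benchmarks: neutral control DMSO, positive control TFP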
Starred values were filed as active, the others as inactive; ? = inconclusive; · = no result shown. Most compounds without a hit are left out; they make up all but 2% or so of the library.

SMILES	CDK5 p35 inh	dFosB activator	CAL PDZ FP-1	CAL PDZ FP-2	Statin myotox sup	S100A4 MyoIIA
COCCNC(=O)C1(C)CCN(Cc2csc(-c3ccc(Cl)cc3)n2)C1 (stereo unspecified)	·	·	·	·	-10.1	5.6
OCCC1CN(Cc2ccc3c(c2)CCO3)CCN1Cc1ccc(F)cc1 (stereo unspecified)	1.2	-3.0	0.0	-0.5	·	73.6*
O=C(NCC(=O)N1CCN(Cc2ccccc2)CC1)c1ccc(Br)cc1	1.5	-3.9	-1.1	40.9*	0.8	-0.7
CC(Oc1ccc(Cl)cc1C(N)=O)C(=O)N1CCc2ccccc21 (stereo unspecified)	-1.4	-9.0	1.2	72.9*	5.4	-2.5
C[C@@H]1CN([C@H](C)CO)C(=O)c2cc(C#CCN(C)C)cnc2O[C@H]1CN(C)S(=O)(=O)c1ccccc1	·	·	·	·	-19.8	-0.5
CC1CC(Nc2ccccc2)c2ccccc2N1C(=O)c1ccco1 (stereo unspecified)	1.4	-7.0	-1.2	12.1	6.1	0.4
CCN1CCc2c(sc(NC(=O)c3ccc(C(=O)c4ccccc4)cc3)c2C(N)=O)C1	0.0	?	-0.9	-4.0	-1.8	-6.6
O=C1CSC(=S)N1/N=C/c1cc(Br)c(O)c(Br)c1	-3.7	3.8	-10.4	58.9*	-0.5	·
COc1cccc(C(=O)Nc2ccc3c(c2)OC[C@H](C)N(C)C[C@@H](C)[C@H](OC)CN(C)C3=O)c1	·	·	·	·	-0.7	6.3
Cc1ccc(CSc2nnc(CC(=O)Nc3ccc(C)cc3)n2C)cc1	0.7	0.8	-0.2	-6.9	·	·
O=C(O)C1CCC(=O)N(C2CC2)C1c1ccccc1 (stereo unspecified)	1.0	-1.5	-0.2	-7.8	106.6*	·
COc1ccccc1C#Cc1ccc2c(c1)O[C@H](CN(C)C(C)=O)[C@H](C)CN([C@@H](C)CO)S2(=O)=O	·	·	·	·	-2.3	-1.0
COC(=O)C(NC(=O)c1ccco1)(Nc1nc(C2CC2)cs1)C(F)(F)F (stereo unspecified)	0.2	-2.0	-2.4	37.0*	-31.9	·
COC(=O)C1=C(COc2ccccc2)NC(=O)NC1c1ccc2ccccc2c1 (stereo unspecified)	·	·	·	·	·	1.1
Cc1ccc(-c2noc(CCC(=O)NCCN3CCN(Cc4ccccc4)CC3)n2)cc1	0.0	-8.0	-0.5	·	-6.9	·
Fc1ccccc1CNCc1ccc2c(c1)OCO2	-0.6	2.0	-0.5	1.5	11.4	2.2
COc1cc(Cl)c(C)cc1NC(=O)COC(=O)c1cnc(C)cn1	0.7	1.0	-1.0	0.3	94.9*	·
CCCn1c(N)c(C(=O)COC(=O)/C=C/c2ccc(OC(F)F)c(OC)c2)c(=O)[nH]c1=O	2.3	22.2*	0.2	7.8	1.8	1.1
Cc1cc(Cl)c(S(=O)(=O)N2CCSCC2)cc1OCC(N)=O	-0.1	1.8	0.4	-1.8	-5.9	·
Oc1ccc(C=NNc2nc3ccccc3s2)c(O)c1	5.2	7.3	5.6	5.5	117.4*	-0.5
COCc1nc2ccccc2n1Cc1ccc(Br)cc1	-1.3	-3.8	0.0	-0.9	78.8*	·
N#CC1CN(C(c2ccccc2)c2ccccc2)C1	-0.3	0.5	9.6	-3.6	106.9*	-5.6
O=C(COc1ccc(Cl)cc1)Nc1cc(NC(=O)COc2ccc(Cl)cc2)cc(C(=O)O)c1	-1.1	-8.4	·	86.5*	-2.1	7.7
O=C(CCl)NCCNC(=O)c1cc(OCC(F)(F)F)ccc1OCC(F)(F)F	-1.0	-3.4	0.2	2.8	·	1.4
Cc1ccc(N(C)C(=O)C2CCCN2S(=O)(=O)c2cccc3nsnc23)cc1 (stereo unspecified)	0.4	-4.0	0.6	69.8*	21.7	0.8
Cc1nc(C)c(C(=O)C2=C(O)C(=O)N(CCCn3ccnc3)C2c2ccc(Cl)cc2)s1 (stereo unspecified)	0.2	-2.5	-0.1	·	127.9*	·
Cc1nn(C(=O)N2CCCCC2)c(C)c1CN1C(=O)c2ccccc2C1=O	1.4	2.4	-1.2	-12.2	1.6	·

Bioassay records (PubChem)
